Test results published in article PMC3206322 (ACS chemical neuroscience, 2011).
“And” between values parts separate entries of the source, which are not always exact repeats. Equal entries are not always repeated.

Experiments:
Type in all cases: cell-based
[1] = target: T1, GluA2Qflip AMPA receptor (Homo sapiens, UniProt P42262); assay: Laser-pulse photolysis amplitude measurement of whole-cell current
How it was run: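 HEK-293S cells in DMEM/10% FBS at 37 °C, 5% CO2, were transiently transfected with GluA2Qflip by calcium phosphate, with GFP and large T-antigen plasmids, and used at 48 h. Whole-cell recording at −60 mV, pH 7.4, 22 °C in HEPES/NaCl buffer. Caged glutamate was photolysed by a 355 nm pulse after 6 s inhibitor preincubation. The A/AI ratio versus inhibitor concentration was fitted by eq 6.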

[2] = target: T1, GluA2Qflip AMPA receptor; assay: Solution-flow amplitude measurement of whole-cell current; settings: Ki (closed-channel), solution-flow technique, GluA2Qflip in HEK-293 cells; 100 μM glutamate; amplitude A/AI, eq 6
[3] = target: T1, GluA2Qflip AMPA receptor; assay: Laser-pulse photolysis rate measurement of channel opening; settings: for Mechanism of inhibition: inhibited both kop and kcl
How it was run: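 Transfected HEK-293S cells expressing GluA2Qflip were whole-cell clamped at −60 mV, pH 7.4, 22 °C. After 6 s preincubation with inhibitor, caged glutamate was photolysed by a 355 nm laser pulse of 200–800 μJ, with released glutamate calibrated against free glutamate in the same cell. The kcl term was taken from kobs at 100 μM glutamate over a range of inhibitor concentrations (eq 4), and kop at 350 μM (eq 5).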

[4] = Ki (100 μM glu), amplitude measurement, laser-pulse photolysis, GluA2Qflip in HEK-293 cells, 100 μM glutamate, closed-channel state

T1 sequence (P42262 25-883 isoform P42262-2 limits assumed): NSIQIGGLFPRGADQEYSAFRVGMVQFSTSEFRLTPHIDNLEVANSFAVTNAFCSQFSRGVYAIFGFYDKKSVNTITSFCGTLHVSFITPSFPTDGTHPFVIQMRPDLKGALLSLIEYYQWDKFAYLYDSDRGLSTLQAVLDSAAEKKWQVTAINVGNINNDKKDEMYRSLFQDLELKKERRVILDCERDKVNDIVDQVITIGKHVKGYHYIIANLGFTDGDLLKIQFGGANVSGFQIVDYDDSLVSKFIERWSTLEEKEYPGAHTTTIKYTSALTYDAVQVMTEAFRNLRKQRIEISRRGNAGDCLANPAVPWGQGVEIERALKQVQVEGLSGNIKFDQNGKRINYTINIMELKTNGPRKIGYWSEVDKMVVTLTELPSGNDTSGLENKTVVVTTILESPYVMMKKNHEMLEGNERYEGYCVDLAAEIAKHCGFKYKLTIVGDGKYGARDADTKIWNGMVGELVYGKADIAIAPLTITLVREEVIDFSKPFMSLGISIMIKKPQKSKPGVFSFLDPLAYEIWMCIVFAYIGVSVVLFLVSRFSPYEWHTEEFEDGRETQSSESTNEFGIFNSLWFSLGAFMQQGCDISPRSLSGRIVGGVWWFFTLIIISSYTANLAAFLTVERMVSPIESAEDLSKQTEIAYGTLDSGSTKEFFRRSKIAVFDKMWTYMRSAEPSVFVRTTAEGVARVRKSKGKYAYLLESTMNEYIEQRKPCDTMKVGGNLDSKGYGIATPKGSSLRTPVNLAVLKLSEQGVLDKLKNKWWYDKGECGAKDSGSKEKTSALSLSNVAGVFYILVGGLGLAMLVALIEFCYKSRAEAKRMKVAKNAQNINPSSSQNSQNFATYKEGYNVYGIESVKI

Row | Structure (SMILES) | Ki [1] | Ki [1, 4] | Ki [2] | Ki [3] | Mechanism of inhibition [3]
1 | CC1=NN=C(c2ccc(N)cc2)c2cc3c(cc2C1)OCO3 [GYKI 52466, 1-(4-aminophenyl)-4-methyl-7,8-methylenedioxy-5H-2,3-benzodiazepine] | 14 to 16 µM | 15 ± 1 µM | 14 ± 1 µM | 61 µM and 128 µM | noncompetitive
2 | Nc1ccc(C2=NNC(=O)Cc3cc4c(cc32)OCO4)cc1 [BDZ-2, 1-(4-aminophenyl)-3,5-dihydro-7,8-methylenedioxy-4H-2,3-benzodiazepin-4-one] | 23 to 25 µM | 25 ± 1 µM | 25 ± 1 µM | 48 µM and 194 µM | noncompetitive
